From PubChem
RAD54 inh: inhibitors of human RAD54 branch migration, primary screen, biochemical, fluorescence, single point; actives 0.14% (n = 360,000); RAD54 Holliday junction branch migration, FAM/BHQ fluorescence; inhibition, % at 10.4 µM; DNA repair and recombination protein RAD54-like (Homo sapiens), Q92698;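 active = mean normalized replicate activity at least 40 and at least half of replicates scoring 40 or more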;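 also: 0% = median of neutral control wells and 100% = median of positive control wells; inhibitors cause a drop in the FAM fluorescence signal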
Target sequence (Q92698 whole entry, looked up): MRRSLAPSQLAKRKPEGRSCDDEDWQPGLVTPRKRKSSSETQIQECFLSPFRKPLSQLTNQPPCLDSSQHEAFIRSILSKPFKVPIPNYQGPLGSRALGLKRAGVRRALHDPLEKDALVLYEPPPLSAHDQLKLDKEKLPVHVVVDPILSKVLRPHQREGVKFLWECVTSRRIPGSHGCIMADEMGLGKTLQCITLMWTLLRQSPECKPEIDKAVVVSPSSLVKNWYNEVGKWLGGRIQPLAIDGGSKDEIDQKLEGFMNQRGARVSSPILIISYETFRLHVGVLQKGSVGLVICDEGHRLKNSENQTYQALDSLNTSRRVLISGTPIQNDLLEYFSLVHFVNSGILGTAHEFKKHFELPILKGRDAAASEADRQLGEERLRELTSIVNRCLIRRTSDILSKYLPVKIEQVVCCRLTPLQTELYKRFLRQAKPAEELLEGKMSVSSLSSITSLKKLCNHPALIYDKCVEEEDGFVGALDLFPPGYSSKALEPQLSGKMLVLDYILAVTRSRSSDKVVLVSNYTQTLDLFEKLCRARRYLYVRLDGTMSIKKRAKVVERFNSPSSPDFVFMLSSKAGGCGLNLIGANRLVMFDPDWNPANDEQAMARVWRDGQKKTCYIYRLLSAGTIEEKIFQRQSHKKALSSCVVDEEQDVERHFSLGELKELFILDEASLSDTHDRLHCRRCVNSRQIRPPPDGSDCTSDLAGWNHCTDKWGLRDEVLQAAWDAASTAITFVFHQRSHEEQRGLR
PglD inh: C. jejuni PglD acetyltransferase inhibitors, primary screen, biochemical, DTNB colorimetric, single point; actives 0.098% (n = 360,000); AID 602405, 2012; purified PglD enzyme, DTNB colorimetric CoA detection; UDP-N-acetylbacillosamine N-acetyltransferase PglD (Campylobacter jejuni); inhibition, % at 12.5 µM; in the data active = inhibition above about 16%, passing the limit was not always enough
rRNA inh HTS: reduced GFP signal of wild-type E. coli, primary screen, bacterial rRNA inhibitor project, GFP/RFP fluorescence, OD600, single point; E. coli WT GFP vs humanized-ribosome RFP mutants, 24 h; active compounds read low; DMSO median 0, no signal -100; GFP signal change (wild-type ribosome), % (no concentration beside the values); actives 1.6% (n = 350,000);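 active = significant combined selectivity score with lowered wild-type GFP, culture density cut under 30%, mutant RFP and density less affected; inactive = any of these conditions unmet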
Cneo AK release: Cryptococcus neoformans cell lysis inducers, primary screen, AK release luminescence, single concentration. C. neoformans lysis, adenylate kinase release luminescence, 4 h; normalised: neutral wells 0, clomiphene wells 100. AID 651654, 2012. actives 0.2% (n = 360,000). lysis activity, % at 15 µM;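 active = mean lysis activity across replicates of at least 80%, whatever share of replicates individually reach that level; inactive = mean lysis activity below 80%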
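Material: C. neoformans cells | Amount: Yeast cell density of 5 × 10^6 cells/mL | Medium: Fresh YPD growth medium | Dosing: Single dose | Times: Static 4 h at 37 °C with compound, 1 h detection | Detection: AK luminescence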
RAD52 anneal inh: RAD52 DNA annealing inhibitors, primary screen, biochemical, FRET, single point, set 2; actives 0.46% (n = 360,000); DNA repair protein RAD52 homolog (Homo sapiens), P43351; AID 651710, 2012; inhibition, % at 18.7 µM; recombinant RAD52 DNA annealing, FRET fluorescence;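 active = every replicate showing at least 50% inhibition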
* hit, by the source's call; . = not tested or not shown. Most compounds without a hit are left out; they make up all but 1.9% or so of the library.

SMILES | RAD54 inh | PglD inh | rRNA inh HTS | Cneo AK release | RAD52 anneal inh
CCC/C(O)=C1\C(=O)CC(C)(C)CC1=NCc1ccccc1 | . | . | -22* | . | -13
COc1cc2c(cc1NC(=O)c1ccco1)CCCC2 | 1 | 3 | -32* | 0 | -12
COc1cc(N/C(N)=N/c2nc(C)cc(C)n2)cc(OC)c1 | 10 | 6 | 10 | -1 | 81*
COCC(=O)Nc1ccc2c(c1)C(=O)N(C)C[C@H](OC)[C@H](C)CN(Cc1ccccc1)[C@H](C)CO2 | 2 | 2 | 3 | 0 | 4
CSc1ccccc1OCc1cc(C(=O)N2CCCC2c2nonc2C)no1 (configuration not stated) | 3 | 0 | 3 | 1 | -5
CC(C)C#Cc1ccc2c(c1)O[C@H](CN(C)C(=O)Cc1ccccn1)[C@H](C)CN([C@H](C)CO)S2(=O)=O | 1 | -1 | -2 | 101* | -22
O=C(Nc1cccc(Cl)c1)N1C[C@H]2[C@@H](c3ccccc31)[C@H](CO)N2CC1CCOCC1 | -23 | -2 | -16 | -15 | -2
CCCN(C)C[C@@H]1Oc2cc(C3=CCCC3)ccc2S(=O)(=O)N([C@H](C)CO)C[C@@H]1C | . | . | 1 | . | .
CN(C)/C=C/c1oc2ccc(O)cc2c1[N+](=O)[O-] | . | . | -30* | . | 3
O=C(Nc1ccc(Cl)c(S(=O)(=O)N2CCOCC2)c1)c1ccc2c(c1)OCO2 | -10 | 0 | -23* | -1 | -7
COC(=O)CC1C(=O)NCCN1C(=S)NC(=O)C(c1ccccc1)c1ccccc1 (configuration not stated) | . | . | -26* | . | -14
Cc1ccc(-n2cnc3c(=O)[nH]cnc32)cc1 | -13 | -7 | -3 | 8 | -11
COc1ccc(-c2cc(NC(C)=O)c3ncc(-c4ccccc4)n3c2)c(OC)c1 | -6 | 1 | 6 | 4 | -17
O=C(C1CC1)N1CCN(c2ccc([N+](=O)[O-])cc2-n2cccc2)CC1 | . | . | -30* | . | -9
COc1cccc(S(=O)(=O)N2CC[C@@H]3[C@@H](CO)Nc4ccc(-c5ccc(C#N)cc5)cc4[C@@H]32)c1 | 0 | 0 | -9 | -17 | .
CC(C)NC(=O)Nc1n[nH]c(Nc2ccc(Cl)cc2)n1 | 3 | 1 | -18* | 0 | 2
CO[C@H]1CN(C)C(=O)c2cc(NC(=O)Nc3ccc(Cl)c(Cl)c3)ccc2OC[C@H](C)NC[C@H]1C | 29 | -7 | -22 | -2 | 54*
C[C@@H]1CCCCO[C@@H](CN(C)C)[C@@H](C)CN([C@@H](C)CO)C(=O)c2cc(NS(=O)(=O)c3ccc(Cl)cc3)ccc2O1 | -10 | -2 | 3 | 0 | -24
COc1ccccc1NC(=O)N(C)C[C@@H]1Oc2ncc(C#CCC(C)C)cc2C(=O)N([C@@H](C)CO)C[C@H]1C | -1 | -2 | -1 | 3 | 4
O=C1NC(CCc2ccccc2)C(=O)N1Cc1ccc(Br)cc1 (configuration not stated) | -4 | 5 | 9 | -2 | -3
Cc1cccc(N2CCN(Cc3cc(=O)n4ccsc4n3)CC2)c1C | -5 | -3 | . | -2 | .
Cc1cc(C)c(S(=O)(=O)NCCOc2ccccc2)c(C)c1-n1cnnn1 | -6 | -8 | -18* | 11 | -12
Cc1c(C(=O)Nc2ccccc2)sc2nc(-c3ccccc3)cn12 | -3 | 4 | . | 0 | .
COc1ccc(OC2C(=O)N(Cc3ccc(F)cc3)C2c2ccc(OC)c(OC)c2)cc1 (configuration not stated) | 5 | -1 | -9 | 0 | 1
COc1ccc2c3c(n(C)c2c1)[C@H](CO)N(CC1CC1)CC31CN(C(=O)c2ccc(F)cc2)C1 | . | . | -5 | . | .
SMILES | RAD54 inh | PglD inh | rRNA inh HTS | Cneo AK release | RAD52 anneal inh
CCNc1c([N+](=O)[O-])c(=O)n(CC)c2ccccc12 | 1 | -1 | -33* | 0 | -15
CCN(CC(=O)Nc1ccccc1SC)Cc1nc2ccccc2c(=O)[nH]1 | -4 | 1 | -9 | -6 | -31
CCCCNS(=O)(=O)c1ccc2nc(SCC(=O)c3ccccc3OC)[nH]c2c1 | 0 | 0 | -45* | 0 | 0
O=C(C[C@H]1CC[C@@H]2[C@H](COC[C@@H](O)CN2C(=O)Nc2cc(Cl)cc(Cl)c2)O1)N1CCOCC1 | 1 | -2 | -34* | 2 | .
C[C@H](CO)N1C[C@H](C)[C@@H](CN(C)C(=O)Nc2cccc3ccccc23)Oc2ccc(NC(=O)Cc3ccccc3)cc2CC1=O | 1 | 4 | 1 | -25 | 23
COc1ccccc1-c1ccc(C2[C@@H]3CN(S(=O)(=O)c4ccccc4C)C[C@H]2N3)cc1 (some centres not stated) | . | . | -30 | . | 51*
COc1ccc(S(=O)(=O)Nc2cccnc2)c(C)c1C | 7 | -4 | 8 | 1 | -5
OCc1ccccc1-c1ccc2nncn2c1 | 0 | 8 | 8 | 2 | -9
CCCC(=O)N1CCC2(CC1)CN(C(=O)CN1CCOCC1)[C@H](CO)c1c2c2ccc(OC)cc2n1C | . | . | 2 | . | .
O=C(Nc1cccc(Cl)c1)N1C[C@H]2[C@@H](c3ccccc31)[C@H](CO)N2CC1CCCCC1 | 7 | 4 | -58* | -3 | 27
Cc1ccc(CNc2cc(C(=O)O)ccc2Cl)s1 | -10 | 5 | -33* | 0 | -8
Cc1ccc(C(C)(c2ccc(N)cc2)c2ccc(N)cc2)cc1 | -1 | -5 | -39* | 4 | -24
CCCN(C)C[C@H]1OCc2cn(nn2)CCCC(=O)N([C@H](C)CO)C[C@H]1C | 6 | 1 | 1 | -3 | 12
C=CCOC(=O)[C@@H]1[C@H]2C(=O)O[C@H](c3ccccc3)[C@H](c3ccccc3)N2[C@H](c2ccc(OCCOC(=O)[C@@H]3C[C@@H]4C(=O)NCC(=O)N4[C@@H]3c3ccc(O)cc3)cc2)[C@@]12C(=O)Nc1ccc(I)cc12 | -15 | 2 | . | -1 | -11
CC1C(=O)OC(c2ccc(Br)cc2)C(C)(C)C1=O (configuration not stated) | -5 | 5 | -43* | -2 | -14
CC(C)NC(=O)Nc1ccc2c(c1)C(=O)N([C@H](C)CO)C[C@H](C)[C@@H](CN(C)Cc1ccc(Cl)c(Cl)c1)O2 | 4 | -2 | 6 | -6 | 1
Nc1nc2cc3c(cc2cc1C(=O)NCCc1c[nH]c2ccccc12)OCO3 | . | . | -25* | . | -17
COc1cc2c(cc1OC)C(c1ccccc1)=NCC2 | -1 | 2 | -4 | -6 | -6
CNC(=O)C[C@H]1CC[C@H]2[C@@H](COc3ccc(NC(=O)Nc4ccc(F)c(F)c4)cc3C(=O)N2C)O1 | -30 | 1 | -1 | 1 | -9
Cn1c(N)c(C(=O)N/N=C/c2ccccc2)sc1=S | -2 | -5 | -36* | 10 | -7
Cn1c(SCc2cccc(Br)c2)nnc1-c1ccccn1 | 6 | -17 | -35* | 0 | -11
